Results as given in ChEMBL document CHEMBL3627681, “Synthesis and biological evaluation of 1,3-diaryl pyrazole derivatives as potential antibacterial and anti-inflammatory agents” (2015).
≈ marks a conversion by molar mass, not a printed value. Calls of active or inactive are those of the source. The calls are words filed in the database; no cut-off is given here.

How the values were obtained:
Mus musculus [1] = assay: Antiinflammatory activity in mouse assessed as inhibition of xylene-induced ear edema at 50 mg/kg, po administered 3 hrs before xylene challenge relative to control; format: functional
Summary of the method: (§1)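 Compound was homogenized in 0.5% CMC-Na and given orally at 50 mg/kg, 0.4 mL/20 g; controls got CMC-Na vehicle only. Xylene was applied to the ear 1, 2, 3, 4, 5 or 24 h after dosing. Edema was measured as the weight difference of 7 mm ear plugs and reported as % reduction versus vehicle controls.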

Mus musculus [2] = assay: Antiinflammatory activity in mouse assessed as inhibition of xylene-induced ear edema at 50 mg/kg, po administered 5 hrs before xylene challenge relative to control; format: functional; summary of the method: as §1
Mus musculus [3] = assay: Antiinflammatory activity in mouse assessed as inhibition of xylene-induced ear edema at 50 mg/kg, po administered 4 hrs before xylene challenge relative to control; format: functional; summary of the method: as §1
Mus musculus [4] = assay: Antiinflammatory activity in mouse assessed as inhibition of xylene-induced ear edema at 25 mg/kg, po administered 3 hrs before xylene challenge relative to control; format: functional
Summary of the method: (§2)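 Oral dosing-level study: compound suspended in 0.5% CMC-Na and given po at 25 or 12.5 mg/kg, 0.4 mL/20 g; vehicle controls received CMC-Na. Xylene ear challenge was applied 3 h after dosing. Edema was measured as the ear-plug weight difference and reported as % reduction versus vehicle controls.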

Mus musculus [5] = assay: Antiinflammatory activity in mouse assessed as inhibition of xylene-induced ear edema at 50 mg/kg, ip administered 30 mins before xylene challenge relative to control; format: functional
Summary of the method: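 Mice received compound freshly dissolved in DMSO, 50 mg/kg ip at 0.05 mL/20 g body weight; vehicle controls got DMSO alone. After 30 min, 20 µL xylene was applied to the right ear. After a further 30 min, 7 mm plugs were cut from treated and untreated ears and edema taken as their weight difference. Result is % edema reduction versus vehicle controls.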

Mus musculus [6] = assay: Antiinflammatory activity in mouse assessed as inhibition of xylene-induced ear edema at 12.5 mg/kg, po administered 3 hrs before xylene challenge relative to control; format: functional; summary of the method: as §2
Mus musculus [7] = assay: Antiinflammatory activity in mouse assessed as inhibition of xylene-induced ear edema at 50 mg/kg, po administered 24 hrs before xylene challenge relative to control; format: functional, organism-based; summary of the method: as §1
Mus musculus [8] = assay: Antiinflammatory activity in mouse assessed as inhibition of xylene-induced ear edema at 50 mg/kg, po administered 2 hrs before xylene challenge relative to control; format: functional; conditions: read-out: INH; summary of the method: as §1
Mus musculus [9] = assay: Antiinflammatory activity in mouse assessed as inhibition of xylene-induced ear edema at 50 mg/kg, po administered 1 hr before xylene challenge relative to control; format: functional; conditions: read-out: INH; summary of the method: as §1
Staphylococcus aureus [10] = assay: Ratio of oxacillin MIC to compound MIC for methicillin-resistant Staphylococcus aureus CCARM 3506 after 24 hrs by two-fold serial dilution method; format: functional
Staphylococcus aureus [11] = assay: Antibacterial activity against Staphylococcus aureus 209 after 24 hrs by two-fold serial dilution method; format: functional; conditions: Staphylococcus aureus, 209, 24 h
Summary of the method: (§3)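 Broth microdilution in Mueller-Hinton broth. Bacteria grown to mid-log phase, diluted 1000-fold, and inoculated at 10⁵ CFU/mL. Test compounds in DMSO, final DMSO not above 0.05%, final concentrations 64-0.5 µg/mL. Incubation 24 h at 37 °C, growth read as absorbance at 650 nm. MIC taken as the lowest concentration giving complete growth inhibition. Run three times.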

Streptococcus mutans = assay: Antibacterial activity against Streptococcus mutans 3065 after 24 hrs by two-fold serial dilution method; format: functional; conditions: Streptococcus mutans, 3065, 24 h
Summary of the method: (§4)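 Broth microdilution in Mueller-Hinton broth over final concentrations of 64–0.5. Bacteria were grown to mid-log phase and diluted 1000-fold, then inoculated at 10⁵ CFU/mL. Compounds were dissolved in DMSO, with final DMSO at most 0.05%. Plates were incubated 24 h at 37 °C and growth read as absorbance at 650 nm. MIC is the concentration giving complete growth inhibition. Three independent runs.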

Staphylococcus aureus [12] = assay: Antibacterial activity against Staphylococcus aureus 503 after 24 hrs by two-fold serial dilution method; format: functional; conditions: Staphylococcus aureus, 503, 24 h; summary of the method: as §3
Staphylococcus aureus [13] = assay: Antibacterial activity against quinolone-resistant Staphylococcus aureus CCARM 3519 after 24 hrs by two-fold serial dilution method; format: functional; conditions: CCARM 3519, 24 h; summary of the method: as §3
Candida albicans = assay: Antifungal activity against Candida albicans 7535 by two-fold serial dilution method; format: functional
Staphylococcus aureus [14] = assay: Ratio of norfloxacin MIC to compound MIC for methicillin-resistant Staphylococcus aureus CCARM 3506 after 24 hrs by two-fold serial dilution method; format: functional
Staphylococcus aureus [15] = assay: Antibacterial activity against Staphylococcus aureus RN4220 after 24 hrs by two-fold serial dilution method; format: functional; conditions: RN4220, 24 h; summary of the method: as §3
Salmonella typhimurium = assay: Antibacterial activity against Salmonella typhimurium 2421 after 24 hrs by two-fold serial dilution method; format: functional, Salmonella enterica subsp. enterica serovar Typhimurium; conditions: Salmonella enterica, 2421, 24 h; summary of the method: as §4
Pseudomonas aeruginosa [16] = assay: Antibacterial activity against Pseudomonas aeruginosa 2742 after 24 hrs by two-fold serial dilution method; format: functional; conditions: Pseudomonas aeruginosa, 2742, 24 h; summary of the method: as §4
Staphylococcus aureus [17] = assay: Antibacterial activity against methicillin-resistant Staphylococcus aureus CCARM 3506 after 24 hrs by two-fold serial dilution method; format: functional; conditions: CCARM 3506, 24 h; summary of the method: as §3
Staphylococcus aureus [18] = assay: Antibacterial activity against quinolone-resistant Staphylococcus aureus CCARM 3505 after 24 hrs by two-fold serial dilution method; format: functional; conditions: CCARM 3505, 24 h; summary of the method: as §3
Escherichia coli [19] = assay: Antibacterial activity against Escherichia coli KCTC 1924 after 24 hrs by two-fold serial dilution method; format: functional; conditions: KCTC 1924, 24 h; summary of the method: as §4
Staphylococcus aureus [20] = assay: Antibacterial activity against methicillin-resistant Staphylococcus aureus CCARM 3167 after 24 hrs by two-fold serial dilution method; format: functional; conditions: CCARM 3167, 24 h; summary of the method: as §3
Escherichia coli [21] = assay: Antibacterial activity against Escherichia coli CCARM 1356 after 24 hrs by two-fold serial dilution method; format: functional; conditions: CCARM 1356, 24 h; summary of the method: as §4
Pseudomonas aeruginosa [22] = assay: Antibacterial activity against Pseudomonas aeruginosa 2004 after 24 hrs by two-fold serial dilution method; format: functional; conditions: Pseudomonas aeruginosa, 2004, 24 h; summary of the method: as §4

COc1ccc2c(c1)c(CC(=O)O)c(C)n2C(=O)c1ccc(Cl)cc1 [INDOMETHACIN]
inhibition in vivo at 50 mg/kg (Mus musculus [1]): 23%
inhibition in vivo at 50 mg/kg (Mus musculus [2]): 26.9%
inhibition in vivo at 50 mg/kg (Mus musculus [3]): 34.9%
inhibition in vivo at 25 mg/kg (Mus musculus [4]): 53.9%
inhibition in vivo at 50 mg/kg (Mus musculus [5]): 45.2%
inhibition in vivo at 12.5 mg/kg (Mus musculus [6]): 56.3%
inhibition (Mus musculus [7]): inactive
inhibition in vivo at 50 mg/kg (Mus musculus [8]): 9.93%
inhibition in vivo at 50 mg/kg (Mus musculus [9]): 29.7%

N=C(N)N/N=C/c1cn(-c2ccccc2)nc1-c1cccc(Cl)c1
Ratio (Staphylococcus aureus [10]): 64
inhibition in vivo at 50 mg/kg (Mus musculus [1]): 50.9%
MIC (Staphylococcus aureus [11]): 2 µg/mL (≈ 5.9 µM)
MIC (Streptococcus mutans): 8 µg/mL (≈ 23.6 µM)
MIC (Staphylococcus aureus [12]): 2 µg/mL (≈ 5.9 µM)
MIC (Staphylococcus aureus [13]): 2 µg/mL (≈ 5.9 µM)
MIC (Candida albicans): 1 µg/mL (≈ 2.95 µM)
inhibition in vivo at 50 mg/kg (Mus musculus [2]): 35.2%
Ratio (Staphylococcus aureus [14]): 4
MIC (Staphylococcus aureus [15]): 2 µg/mL (≈ 5.9 µM)
MIC (Salmonella typhimurium): 8 µg/mL (≈ 23.6 µM)
MIC (Pseudomonas aeruginosa [16]): > 64 µg/mL
MIC (Staphylococcus aureus [17]): 1 µg/mL (≈ 2.95 µM)
inhibition in vivo at 50 mg/kg (Mus musculus [3]): 4.39%
inhibition in vivo at 25 mg/kg (Mus musculus [4]): 39.3%
inhibition in vivo at 50 mg/kg (Mus musculus [5]): 93.6%
MIC (Staphylococcus aureus [18]): 2 µg/mL (≈ 5.9 µM)
inhibition in vivo at 12.5 mg/kg (Mus musculus [6]): 56.7%
MIC (Escherichia coli [19]): 1 µg/mL (≈ 2.95 µM)
MIC (Staphylococcus aureus [20]): 1 µg/mL (≈ 2.95 µM)
inhibition (Mus musculus [7]): inactive
MIC (Escherichia coli [21]): 16 µg/mL (≈ 47.2 µM)
MIC (Pseudomonas aeruginosa [22]): > 64 µg/mL
inhibition in vivo at 50 mg/kg (Mus musculus [9]): 26.9%
